Where “and” joins values, the source holds several entries; their conditions need not be identical. Equal entries are not always repeated. Where two headings read alike, the source gives them in different places. Marks after values point to notes of the source that are not given here.
Assays:
[1] = format: in vivo, Nrf2 knockout C57BL/6J (−/−) mice; details: for AUC0-∞ /Dose: Nrf2(−/−) mice; for AUC, folds increase: Nrf2(−/−) vs Nrf2(+/+) mice; for AUC / Cmax / MRT / Tmax / half-life: male, C57BL/6J, mouse, plasma
Summary of the method: (§1)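 Age-matched male C57BL/6J mice, Nrf2 (+/+) or (−/−), 10–15 weeks old, on AIN-76A diet from 3 days before dosing. Dosed 500 mg/kg by oral gavage after an overnight fast, or 100 mg/kg i.p.; vehicle Cremophor EL/tween-80/ethanol/water (2:1:1:6). Composite sampling by heart puncture from 2 min (i.p. only) or 7.5 min to 36 h, three mice per time point. Non-compartmental analysis; t1/2 = ln2/kel from terminal slope.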

Blood cell partitioning = format: in vitro ADME; details: rat, fresh pooled rat blood
Summary of the method: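 Fresh pooled rat blood spiked 1:100 with test compound in methanol (final 10 μg/mL). Incubated 2 h at 37°C in a shaking water bath. Plasma separated at once by centrifugation and assayed by HPLC-UV to give the blood-to-plasma concentration ratio (CB/CP). Run in triplicate.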

[2] = format: in vivo, Nrf2 wild type C57BL/6J (+/+) mice; details: for AUC / Cmax / MRT / Tmax: male, C57BL/6J, mouse, plasma
Summary of the method: as §1

[3] = Pharmacokinetics after oral administration to rats; format: in vivo, male Sprague-Dawley rats; details: rat; for Cmax / AUC(0-inf) / MRT / half-life: male, Sprague-Dawley, po
[4] = Pharmacokinetics after intravenous administration to rats; format: in vivo, male Sprague-Dawley rats; details: rat; for MRT / Vd / clearance / half-life / AUC(0-inf): male, Sprague-Dawley; for AUC(0-inf): AUC0-∞
Summary of the method: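 Male Sprague-Dawley rats (250–300 g) with jugular vein cannulae, fed antioxidant-free AIN-76A diet and acclimatized 3 days. Single i.v. dose of 10 or 20 mg/kg via cannula in Cremophor EL/tween-80/ethanol/water (2:1:1:6). Blood (200 μL) sampled from 2 min to 36 h; plasma stored at −80°C and assayed by HPLC-UV. Non-compartmental analysis: log-linear trapezoidal AUC, CL = Dose/AUC0-∞, MRT = AUMC0-∞/AUC0-∞.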

[5] = p.o. 250 mg/kg, regular emulsion

## O=C(CC(=O)c1ccccc1)c1ccccc1 [DBM, 1,3-Diphenyl-1,3-propanedione]
[1]; i.p. 100 mg/kg
  AUC0-∞ /Dose: 0.221 (μg·h/mL)/(mg/kg)
  AUC, folds increase: 2.3 fold
[1]; p.o. 500 mg/kg
  AUC0-∞ /Dose: 0.171 (μg·h/mL)/(mg/kg)
  AUC, folds increase: 1.3 fold
[1]; Nrf2 knockout vs wild type mice, i.p. 100 mg/kg
  apparent terminal half-life, fold increase: 2 fold
[1]; ip, 100 mg/kg
  AUC: 22.1 µg·h/mL
  Cmax: 6.86 µg/mL
  MRT: 5.15 h
  Tmax: 0.25 h
  half-life: 5.04 h
[1]; po, 500 mg/kg
  AUC: 85.6 µg·h/mL
  Cmax: 17.4 µg/mL
  MRT: 6.36 h
  Tmax: 0.25 h
  half-life: 8.52 h
Blood cell partitioning
  blood plasma ratio at 2 h, 10 μg/mL: 0.93 ± 0.19
[2]; Nrf2(+/+) mice, i.p. 100 mg/kg
  AUC0-∞ /Dose: 0.096 (μg·h/mL)/(mg/kg)
[2]; Nrf2(+/+) mice, p.o. 500 mg/kg
  AUC0-∞ /Dose: 0.129 (μg·h/mL)/(mg/kg)
[2]; Nrf2(+/+) mice, p.o. 500 mg/kg, 500 mg/kg
  Apparent terminal t1/2: 6.09 h
[2]; ip, 100 mg/kg
  AUC: 9.62 µg·h/mL
  Cmax: 4.56 µg/mL
  MRT: 2.76 h
  Tmax: 0.25 h
[2]; po, 500 mg/kg
  AUC: 64.6 µg·h/mL
  Cmax: 23.2 µg/mL
  MRT: 4.73 h
  Tmax: 0.25 h
[2]; mice, i.p. 100 mg/kg, genotype not given, context Nrf2(+/+)
  peak plasma concentration: 20.4 µM
[3]; in vivo, 250 mg/kg
  Cmax: 2.88 ± 0.74 µg/mL
[3]; plasma, 10 mg/kg
  AUC(0-inf): 2.25 ± 0.33 µg·h/mL
  Cmax: 0.34 ± 0.04 µg/mL
  MRT: 7.6 ± 2.3 h
  half-life: 11 ± 3 h
[3]; plasma, 50 mg/kg
  AUC(0-inf): 9.46 ± 1.62 µg·h/mL
  Cmax: 1.5 ± 0.41 µg/mL
  MRT: 9.4 ± 2 h
  half-life: 9.3 ± 2 h
[3]; plasma, 250 mg/kg
  AUC(0-inf): 30.4 ± 6.89 µg·h/mL
  Cmax: 3.02 ± 0.66 µg/mL
  MRT: 12 ± 4.3 h
  half-life: 11 ± 8 h
[3]; p.o. 10 mg/kg, regular emulsion
  AUC0-∞ /Dose: 0.225 ± 0.033 (μg·h/mL)/(mg/kg)
[3]; p.o. 50 mg/kg, regular emulsion, Gastroplus three-compartment fitting
  Ka (absorption rate constant): 0.029 ± 0.046 h⁻¹
[3]; [5]
  AUC0-∞ /Dose: 0.122 ± 0.027 ^a (μg·h/mL)/(mg/kg)
  fraction absorbed in GIT (deconvolution analysis): 10.8%
[3]; p.o. 250 mg/kg, regular emulsion, 250 mg/kg
  Tmax: 4.0 ± 2.0 h
[4]; plasma, iv, 10 mg/kg
  MRT: 10.4 ± 3.33 h
  Vd: 6.75 ± 1.85 L/kg
  clearance: 0.71 L/h/kg
  half-life: 14.4 ± 5 h
[4]; plasma, iv, 10 mg/kg, i.v. 10 mg/kg
  AUC(0-inf): 16.5 ± 7.85 µg·h/mL
[4]; plasma, iv, 20 mg/kg
  MRT: 10.2 ± 6.1 h
  Vd: 7.35 ± 4.26 L/kg
  clearance: 0.72 L/h/kg
  half-life: 12 ± 5.34 h
[4]; plasma, iv, 20 mg/kg, i.v. 20 mg/kg
  AUC(0-inf): 27.9 ± 2.4 µg·h/mL
[4]; whole blood, intravenous, 10 mg/kg
  clearance: ~0.762 L/h/kg
[4]; i.v. 10 mg/kg, 10 mg/kg
  AUC0-∞ /Dose: 1.65 (μg·h/mL)/(mg/kg) and 1.65 ± 0.79 (μg·h/mL)/(mg/kg)
[4]; i.v. 20 mg/kg, 20 mg/kg
  AUC0-∞: 28.0 ± 2.40 µg·h/mL
  AUC0-∞ /Dose: 1.40 (μg·h/mL)/(mg/kg) and 1.40 ± 0.12 (μg·h/mL)/(mg/kg)

Reference: paper PMC3580179 (Biopharmaceutics & drug disposition, 2010)
